In ChEMBL document CHEMBL1156517, “Targeting thyroid hormone receptor-beta agonists to the liver reduces cholesterol and triglycerides and improves the therapeutic index” (Proc Natl Acad Sci U S A, 2007):
Active and inactive are the calls of the source. The rule behind the calls is not given here.

How the values were obtained:
Rattus norvegicus [1] = experiment: Effect on TSH-beta mRNA expression in po dosed Sprague-Dawley rat pituitary gland; assay type: functional, organism-based; details: TDE = time-dependent effect
Rattus norvegicus [2] = experiment: Effect on food intake in Sprague-Dawley rat at 650 ug/kg/day, sc after 8 days; assay type: functional
Rattus norvegicus [3] = experiment: Toxicity in Sprague-Dawley rat assessed as suppression of thyroid hormone axis measured by decrease in TSH-beta mRNA level at 300 mg/kg/day, po for 7 days relative to control; assay type: organism-based; parameters: route oral; details: in vivo, 168 h
Rattus norvegicus [4] = experiment: Toxicity in Sprague-Dawley rat assessed as suppression of thyroid hormone axis measured by decrease in total 3,5,3',5'-tetraiodo-L-thyronine level at 3 mg/kg/day, po for 7 days; assay type: organism-based; parameters: route oral; details: in vivo, 168 h
Rattus norvegicus [5] = experiment: Effect on plasma fatty acid level in Sprague-Dawley rat at 650 ug/kg/day, sc after 8 days; assay type: functional
Rattus norvegicus [6] = experiment: Effect on type 1 iodothyronine deiodinase mRNA expression in po dosed Sprague-Dawley rat kidney; assay type: functional, organism-based; details: TDE = time-dependent effect
Summary of the method: (§1)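 Killed 3, 8 and 24 h post-dose under 2.5% isoflurane. Pituitary and thyroid snap-frozen; liver, heart, soleus, spleen and kidney freeze-clamped. mRNA by quantitative real-time PCR, expressed as fold-change vs vehicle.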

Rattus norvegicus [7] = experiment: Effect on UCP3 mRNA expression in po dosed Sprague-Dawley rat muscle; assay type: functional, organism-based; details: Muscle tissue, TDE = time-dependent effect
Rattus norvegicus [8] = experiment: Effect on LDLR mRNA expression in po dosed Sprague-Dawley rat liver; assay type: functional, organism-based; details: TDE = time-dependent effect
Rattus norvegicus [9] = experiment: Toxic cardiac effect on Sprague-Dawley rat assessed as increase in systolic aortic pressure at >= 0.065 mg/kg/day, po for 7 days; assay type: toxicity, organism-based; parameters: route oral; details: in vivo, 168 h
Summary of the method: (§2)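 Male SD rats (n = 6 per group) dosed daily by oral gavage for 7 days; vehicle group included. On day 7, rats anesthetized with isoflurane; catheter-tip transducer inserted into left ventricle via right carotid artery. LV pressure, LV dP/dt and heart rate (lead I ECG) recorded digitally. Systolic/diastolic aortic pressure taken by retracting catheter into proximal aorta.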

Mus musculus [10] = experiment: Effect on hepatic LDLR mRNA level in LDLR deficient C57BL/6 mouse at 0.5 mg/kg/day once daily for 7 days; assay type: functional
Rattus norvegicus [11] = experiment: Toxicity in Sprague-Dawley rat assessed as suppression of thyroid hormone axis measured by decrease in total 3,5,3',5'-tetraiodo-L-thyronine level at 30 mg/kg/day, po for 7 days; assay type: organism-based; parameters: route oral; details: in vivo, 168 h
Rattus norvegicus [12] = experiment: Effect on body weight in Sprague-Dawley rat at 650 ug/kg/day, sc after 8 days; assay type: functional
Rattus norvegicus [13] = experiment: Toxicity in Sprague-Dawley rat assessed as suppression of thyroid hormone axis measured by decrease in TSH-beta mRNA level at 3 mg/kg/day, po for 7 days relative to control; assay type: organism-based; parameters: route oral; details: in vivo, 168 h
Rattus norvegicus [14] = experiment: Toxicity in Sprague-Dawley rat assessed as suppression of thyroid hormone axis measured by decrease in serum TSH level at 30 mg/kg/day, po for 7 days relative to control; assay type: organism-based; parameters: route oral; details: in vivo, 168 h
Rattus norvegicus [15] = experiment: Toxicity in Sprague-Dawley rat assessed as suppression of thyroid hormone axis measured by decrease in serum TSH level at 300 mg/kg/day, po for 7 days relative to control; assay type: organism-based; parameters: route oral; details: in vivo, 168 h
Rattus norvegicus [16] = experiment: Effect on MHCbeta mRNA expression in po dosed Sprague-Dawley rat heart; assay type: functional, organism-based; details: TDE = time-dependent effect
Rattus norvegicus [17] = experiment: Toxicity in Sprague-Dawley rat assessed as suppression of thyroid hormone axis measured by decrease in serum TSH level at 1000 mg/kg/day, po for 7 days relative to control; assay type: organism-based; parameters: route oral; details: in vivo, 168 h
Rattus norvegicus [18] = experiment: Effect on type 1 iodothyronine deiodinase mRNA expression in po dosed Sprague-Dawley rat liver; assay type: functional, organism-based; details: TDE = time-dependent effect; summary of the method: as §1
Rattus norvegicus [19] = experiment: Effect on type 1 iodothyronine deiodinase mRNA expression in po dosed Sprague-Dawley rat spleen; assay type: functional, organism-based; details: TDE = time-dependent effect; summary of the method: as §1
Mus musculus [20] = experiment: Decrease in cholesterol level in wild-type C57BL/6 mouse at 5 mg/kg/day once daily for 7 days; assay type: functional, organism-based
Rattus norvegicus [21] = experiment: Toxicity in Sprague-Dawley rat assessed as suppression of thyroid hormone axis measured by decrease in total […]-L-thyronine level at 30 mg/kg/day, po for 7 days; assay type: organism-based; parameters: route oral; details: in vivo, 168 h
Rattus norvegicus [22] = experiment: Toxicity in Sprague-Dawley rat assessed as suppression of thyroid hormone axis measured by decrease in total […]-L-thyronine level at 300 mg/kg/day, po for 7 days; assay type: organism-based; parameters: route oral; details: in vivo, 168 h
Rattus norvegicus [23] = experiment: Toxicity in Sprague-Dawley rat assessed as suppression of thyroid hormone axis measured by decrease in total 3,5,3',5'-tetraiodo-L-thyronine level at 1000 mg/kg/day, po for 7 days; assay type: organism-based; parameters: route oral; details: in vivo, 168 h
Rattus norvegicus [24] = experiment: Effect on fasting blood glucose level in Sprague-Dawley rat at 650 ug/kg/day, sc after 8 days by oral glucose tolerance test; assay type: functional
Rattus norvegicus [25] = experiment: Effect on malic enzyme mRNA expression in po dosed Sprague-Dawley rat liver; assay type: functional, organism-based; details: TDE = time-dependent effect; summary of the method: as §1
Rattus norvegicus [26] = experiment: Toxicity in Sprague-Dawley rat assessed as suppression of thyroid hormone axis measured by decrease in total […]-L-thyronine level at 3 mg/kg/day, po for 7 days; assay type: organism-based; parameters: route oral; details: in vivo, 168 h
Rattus norvegicus [27] = experiment: Toxic cardiac effect on Sprague-Dawley rat assessed as increase in first derivative of left ventricular pressure at >= 0.065 mg/kg/day, po for 7 days; assay type: toxicity, organism-based, Heart left ventricle; parameters: route oral; details: in vivo, 168 h; summary of the method: as §2
Rattus norvegicus [28] = species on record: Rattus norvegicus; experiment: Reduction in plasma cholesterol level in cholesterol fed Sprague-Dawley rat; assay type: functional
Rattus norvegicus [29] = experiment: Effect on type 1 iodothyronine deiodinase mRNA expression in po dosed Sprague-Dawley rat pituitary gland; assay type: functional, organism-based; details: TDE = time-dependent effect; summary of the method: as §1
Rattus norvegicus [30] = experiment: Effect on type 1 iodothyronine deiodinase mRNA expression in po dosed Sprague-Dawley rat thyroid gland; assay type: functional, organism-based; details: TDE = time-dependent effect; summary of the method: as §1
Rattus norvegicus [31] = experiment: Effect on SREBP-1c mRNA expression in po dosed Sprague-Dawley rat liver; assay type: functional, organism-based; details: TDE = time-dependent effect
Mus musculus [32] = experiment: Decrease in cholesterol level in LDLR deficient C57BL/6 mouse at 5 mg/kg/day once daily for 7 days; assay type: functional, organism-based
Rattus norvegicus [33] = experiment: Toxicity in Sprague-Dawley rat assessed as suppression of thyroid hormone axis measured by decrease in TSH-beta mRNA level at 30 mg/kg/day, po for 7 days relative to control; assay type: organism-based; parameters: route oral; details: in vivo, 168 h
Mus musculus [34] = experiment: Decrease in cholesterol level in LDLR deficient C57BL/6 mouse at 0.5 mg/kg/day once daily for 7 days; assay type: functional, organism-based
Rattus norvegicus [35] = experiment: Effect on plasma insulin level in Sprague-Dawley rat at 650 ug/kg/day, sc after 8 days; assay type: functional
Rattus norvegicus [36] = experiment: Effect on type 1 iodothyronine deiodinase mRNA expression in po dosed Sprague-Dawley rat heart; assay type: functional, organism-based; details: TDE = time-dependent effect; summary of the method: as §1
Rattus norvegicus [37] = experiment: Toxicity in Sprague-Dawley rat assessed as suppression of thyroid hormone axis measured by decrease in serum TSH level at 3 mg/kg/day, po for 7 days relative to control; assay type: organism-based; parameters: route oral; details: in vivo, 168 h
Rattus norvegicus [38] = experiment: Toxicity in Sprague-Dawley rat assessed as suppression of thyroid hormone axis measured by decrease in total 3,5,3',5'-tetraiodo-L-thyronine level at 300 mg/kg/day, po for 7 days; assay type: organism-based; parameters: route oral; details: in vivo, 168 h
Rattus norvegicus [39] = experiment: Toxic cardiac effect on Sprague-Dawley rat assessed as increase in heart rate at >= 0.065 mg/kg/day, po for 7 days; assay type: toxicity, organism-based; parameters: route oral; details: in vivo, 168 h; summary of the method: as §2
Mus musculus [40] = experiment: Decrease in cholesterol level in wild-type C57BL/6 mouse at 0.5 mg/kg/day once daily for 7 days; assay type: functional, organism-based
Rattus norvegicus [41] = experiment: Toxicity in Sprague-Dawley rat assessed as suppression of thyroid hormone axis measured by decrease in TSH-beta mRNA level at 1000 mg/kg/day, po for 7 days relative to control; assay type: organism-based; parameters: route oral; details: in vivo, 168 h
Rattus norvegicus [42] = experiment: Toxicity in Sprague-Dawley rat assessed as suppression of thyroid hormone axis measured by decrease in total […]-L-thyronine level at 1000 mg/kg/day, po for 7 days; assay type: organism-based; parameters: route oral; details: in vivo, 168 h
Mus musculus [43] = experiment: Effect on hepatic LDLR mRNA level in wild-type C57BL/6 mouse at 0.5 mg/kg/day once daily for 7 days; assay type: functional

SMILES: N[C@@H](Cc1cc(I)c(Oc2ccc(O)c(I)c2)c(I)c1)C(=O)O [LIOTHYRONINE]
- Activity (Rattus norvegicus [1]): tde
- Activity (Rattus norvegicus [2]): 16.2%
- Activity (Rattus norvegicus [3]): 0.0978
- Activity (Rattus norvegicus [4]): 37.3 ng/mL
- Activity (Rattus norvegicus [5]): 0.937 mM
- Activity (Rattus norvegicus [6]): tde
- Activity (Rattus norvegicus [7]): tde
- Activity (Rattus norvegicus [8]): tde
- Activity (Rattus norvegicus [9]): Active
- Activity (Mus musculus [10]): 9.5%
- Activity (Rattus norvegicus [11]): 4.2 ng/mL
- Activity (Rattus norvegicus [12]): 4.3 g
- Activity (Rattus norvegicus [13]): 0.93
- Activity (Rattus norvegicus [14]): 0.0139
- Activity (Rattus norvegicus [15]): 0.0031
- Activity (Rattus norvegicus [16]): tde
- Activity (Rattus norvegicus [17]): 0.001365
- Activity (Rattus norvegicus [18]): tde
- Activity (Rattus norvegicus [19]): tde
- Activity (Mus musculus [20]): Active
- Activity (Rattus norvegicus [21]): 0.42 ng/mL
- Activity (Rattus norvegicus [22]): 4.06 ng/mL
- Activity (Rattus norvegicus [23]): 8.4 ng/mL
- Activity (Rattus norvegicus [24]): 25 mg/dL
- Activity (Rattus norvegicus [25]): tde
- Activity (Rattus norvegicus [26]): 0.49 ng/mL
- Activity (Rattus norvegicus [27]): Active
- ED50 (Rattus norvegicus [28]): 0.012 mg/kg
- Activity (Rattus norvegicus [29]): tde
- Activity (Rattus norvegicus [30]): tde
- Activity (Rattus norvegicus [31]): tde
- Activity (Mus musculus [32]): inactive
- Activity (Rattus norvegicus [33]): 0.14
- Activity (Mus musculus [34]): inactive
- Activity (Rattus norvegicus [35]): 0.334 ng/mL
- Activity (Rattus norvegicus [36]): tde
- Activity (Rattus norvegicus [37]): 0.57
- Activity (Rattus norvegicus [38]): 1.43 ng/mL
- Activity (Rattus norvegicus [39]): Active
- Activity (Mus musculus [40]): Active
- Activity (Rattus norvegicus [41]): 0.081
- Activity (Rattus norvegicus [42]): 16.45 ng/mL
- Activity (Mus musculus [43]): -42.4%
